APJ antag = APJ receptor antagonism | P35414 | CHO-K1 APJ beta-arrestin complementation, luminescence | inhibition, % at 20 µM | actives 0.32% (n = 330,000) | AID 2521;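 active means inhibition above about 40% at 20 µM, limit read from the data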;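 further: cells challenged with 10 nM apelin-13 agonist together with compound; plate controls were apelin-13 plus DMSO wells for no effect and DMSO wells lacking apelin-13 for full effect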
CCR6 antag = blocks CCL20-driven beta-arrestin recruitment at human CCR6; CHO-K1 CCR6 PathHunter beta-arrestin, luminescence, CCL20-stimulated; actives 0.49% (n = 340,000); P51684; AID 493098; inhibition, % at 20 µM;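 active means compounds whose inhibition of the agonist-driven luminescence signal at 20 µM reaches about 50%, limit read from the data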;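 further: cells stimulated with CCL20 at 14 nM final; plate controls were DMSO with CCL20 for no effect and DMSO without agonist for full effect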
Target sequence (P51684 whole entry, looked up): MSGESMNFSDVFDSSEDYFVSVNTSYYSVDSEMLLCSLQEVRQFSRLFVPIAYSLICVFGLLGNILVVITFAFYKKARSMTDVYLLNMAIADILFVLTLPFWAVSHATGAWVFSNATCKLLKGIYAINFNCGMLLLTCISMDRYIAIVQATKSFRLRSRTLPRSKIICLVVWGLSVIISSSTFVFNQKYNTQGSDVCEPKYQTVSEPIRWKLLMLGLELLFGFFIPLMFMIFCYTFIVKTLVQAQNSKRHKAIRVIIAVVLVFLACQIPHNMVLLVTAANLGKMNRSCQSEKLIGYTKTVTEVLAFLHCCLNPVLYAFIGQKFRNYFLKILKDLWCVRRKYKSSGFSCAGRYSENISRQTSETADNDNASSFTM
hiPSC survival = hiPSC single-cell survival enhancement; actives 0.044% (n = 360,000); survival enhancement, % at 20 µM; ATPlite luminescence; 100% = ROCK inhibitor wells, 0% = DMSO; in the data active means survival enhancement above about 18%;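 further: cells exposed to compounds for 16 hours before the ATP read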
EBI2 antag = antagonists of human EBI2 receptor | EBI2 beta-arrestin recruitment, luminescence, 7a,25-OHC stimulated | inhibition, % at 5 µM | actives 0.81% (n = 360,000) | AID 651636; in the data active means inhibition above about 38%;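 further: enzyme fragment complementation signal reports receptor beta-arrestin coupling in cells; 0% = agonist plus DMSO wells and 100% = wells without agonist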
CXCR6 inh = CXCR6 (human) receptor inhibition. AID 602244. CHO-K1 PathHunter CXCR6 beta-arrestin, luminescence. O00574. inhibition, % at 20 µM. actives 0.36% (n = 360,000); in the data active means inhibition above about 34%, passing the limit was not always enough;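 further: antagonist mode with CXCL16 agonist at 10 nM final; 0% = 10 nM CXCL16 with DMSO and 100% = unstimulated wells without agonist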
APJ agonist = APJ receptor agonism; actives 0.11% (n = 330,000); CHO-K1 APJ PathHunter beta-arrestin, luminescence; 0% DMSO wells, 100% apelin; activation, % at 20 µM;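 active means activation more than six SD over the plate average, tested at 20 µM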;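 further: 0% = DMSO alone and 100% = apelin-13 at 10 nM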
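Test system: CHO-K1 APJ beta-arrestin complementation cell line. Amount: cell density 1000 per well. Controls: DMSO negative, 10 nM Apelin-13 positive. Signal: luminescent beta-gal fragment complementation, chemiluminescent substrate. Read-out basis: agonist-driven arrestin binding to APJ. Timing: compound stimulation 90 min at 25 °C, detection 60 min.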
CXCR6 antag conf = CXCR6 antagonism confirmation, single concentration; shares compounds with CXCR6 inh; CHO-K1 CXCR6 PathHunter beta-arrestin, luminescence; inhibition, % at 20 µM; actives 65% (n = 700); AID 602409;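 active means mean inhibition over four retests above 40%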;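 further: receptor stimulated with 10 nM CXCL16 agonist; beta-galactosidase fragment complementation upon beta-arrestin recruitment to receptor; plate controls were CXCL16 plus DMSO for no effect and DMSO without CXCL16 for full effect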
The depositor's hits bear a star; nt = no result shown. The list is not random: actives were taken first. Their share in the collection is about 1.5%.

SMILES	APJ antag	CCR6 antag	hiPSC survival	EBI2 antag	CXCR6 inh	APJ agonist	CXCR6 antag conf
O=c1ccc2ccccc2c2ccccc12	nt	nt	-0.4	-39.7	31.1*	nt	31.4
O=C(NNC(=O)c1ccc(S(=O)(=O)N2CCCCC2)cc1)c1ccc(F)cc1	-0.1	16.9	-0.2	-2.3	0.9	-1.2	nt
COCCNc1nc(NCC2CCCCC2)c2sc(-c3ccccc3)cc2n1	nt	nt	-4.8	29.3	-3.4	nt	nt
C=CC[C@H](CC(=O)N(CCO)Cc1ccccc1)C(=O)NC[C@H](OC(=O)[C@@H](CC=C)CC(=O)OC(C)(C)C)c1ccccc1	15.6	29.2	-0.5	29.3	50.7*	-6.7	39.6
C=CCOc1ccc(C=NNc2ccc(S(=O)(=O)Nc3ccccc3C(=O)O)cc2[N+](=O)[O-])cc1OC	10.9	nt	0.1	-0.3	50.2*	-2.2	44.3*
O=C1OCCC1Sc1nnc(-c2ccccc2Br)n1Cc1ccccc1 (stereo not drawn)	1.5	6.1	1.3	0.6	-3.9	-2.1	nt
Cc1cc(C(=O)O)cc(S(=O)(=O)Nc2c(C)nn(C)c2C)c1C	11.9	1.6	5.9	4.1	-6.5	-5.0	nt
CN(C(=O)COC(=O)c1ccc(Cl)c(S(=O)(=O)NCc2ccccc2)c1)C1CCS(=O)(=O)C1 (stereo not drawn)	nt	-2.8	0.4	3.4	11.0	nt	nt
O=C(Cc1ccc(NC(=O)C2CCCN(C(=O)C3CCCCC3)C2)cc1)Nc1cccc(C(=O)N2CCCC2)c1 (stereo not drawn)	nt	0.7	-0.5	-2.3	91.1*	nt	19.3
COc1cc(C(=O)NCC(c2ccco2)N2CCc3ccccc3C2)cc(OC)c1OC (stereo not drawn)	-50.1	9.2	-0.5	1.8	44.3*	-0.3	53.8*
C=C1C(=O)OC2C1CCC(C)=C1C(=O)C3OC3(C)C12 (stereo not drawn)	nt	47.5	26.6*	52.2*	47.3*	nt	58.9*
C=CS(=O)(=O)c1ccc(Oc2ccc(S(=O)(=O)C=C)cc2)cc1	38.9	73.5*	-2.1	47.3*	63.8*	0.1	65.9*
COC(=O)c1cccc(N(CC(=O)NC2CCCC2)C(=O)CCC(=O)Nc2cc(C)on2)c1	12.9	5.5	1.7	-6.3	5.6	-3.5	nt
CC(Oc1cccc(Br)c1)C(=O)NNC(=O)c1ccccn1 (stereo not drawn)	14.9	48.1	-1.8	-5.6	52.1*	-4.1	55.9*
O=C(Cn1cccc1C(=O)c1ccccc1)NCCCN1CCc2ccccc2C1	2.2	26.9	0.0	15.8	13.6	-1.2	nt
COc1ccc(-c2csc(N3C(=O)CNC3=S)n2)cc1	nt	60.2*	-1.7	-9.5	42.9*	nt	23.8
Cc1ccc(S(=O)(=O)NCC(=O)OCC(=O)c2ccc(S(=O)(=O)N3CCCCC3)cc2)cc1C	nt	71.6*	-0.5	15.1	55.7*	nt	33.2
O=C(NNC(=O)c1cc(-c2ccccc2)nn1-c1ccccc1)c1ccccc1	-9.6	nt	-0.1	15.9	45.6*	-5.0	40.6*
CCn1nccc1C(=O)Nc1nc2ccccc2n1CCN1CCCCC1	18.1	54.4*	-1.1	-1.9	63.8*	1.2	47.7*
C=C1C(=O)[C@]23C[C@H]1CCC2[C@@]1(C)C(C[C@@H]3O)[C@](C)(C(=O)OC)CC[C@@H]1O (stereo partly drawn)	nt	nt	-4.8	37.8	55.4*	nt	69.8*
Cc1ccc(-c2cc(C(=O)NCCCn3ccnc3)c3ccccc3n2)s1	-14.9	4.7	-1.9	-24.1	71.9*	-1.9	-9.4
CCOC(=O)C1CCN(C(=O)COc2ccc(Br)cc2C)CC1	-1.6	-0.4	-0.9	32.4	1.9	-0.5	nt
O=C(Cc1ccc(S(=O)(=O)N2CCOCC2)s1)N1CCN(S(=O)(=O)c2cccc(Cl)c2)CC1	-4.2	-5.4	0.3	-0.2	-8.7	-0.3	nt
Cn1cccc1CC(=O)N/N=C/c1ccc(C(C)(C)C)cc1	-17.4	-3.9	-0.7	9.2	-1.3	1.3	nt
NNC(=S)Nc1ccc(C(F)(F)F)cc1Cl	-11.9	30.8	0.7	-0.6	47.0*	1.2	6.5
O=C1/C(=C\c2ccccc2)CCC/C1=C/c1ccccc1	nt	14.7	-1.9	-8.3	2.8	nt	nt
CCN1CCN(S(=O)(=O)c2ccc(Cl)c(C(=O)N(C)Cc3ccco3)c2)CC1	22.0	1.8	-0.4	8.6	2.1	0.9	nt
N#Cc1ccccc1NC(=O)CSC1=Nc2ccccc2C2CC=NN12 (stereo not drawn)	12.3	13.5	-1.2	-0.9	-10.7	-3.2	nt

Screening data deposited in PubChem by Sanford-Burnham Center for Chemical Genomics.
